Tests used:
[1] = molecular target: T1, Nucleotide-binding oligomerization domain-containing protein 2 (Homo sapiens, UniProt Q9HC29); assay: Antagonist activity at recombinant human NOD2 expressed in HEK293 cells assessed as inhibition of MDP-induced IL8 release measured after 24 hrs by HTRF assay; type: cell-based
[2] = molecular target: T1, Nucleotide-binding oligomerization domain-containing protein 2; assay: Antagonist activity at NOD2 in HEK-Blue hNOD2 cells assessed as inhibition of MDP-induced NFkappaB activation-mediated SEAP release preincubated for 3 hrs followed by MDP addition and measured after 20 hrs by spectrophotometric method; type: cell-based
Outline: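 HEK-Blue hNOD2 cells preincubated 3 h with a range of concentrations, then MDP 100 ng/mL for 20 h. SEAP quantified. SRB assay run to exclude cytotoxicity. IC50 by nonlinear semi-logarithmic fit, mean ± SD, n = 3.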

[3] = molecular target: T1, Nucleotide-binding oligomerization domain-containing protein 2; assay: Antagonist activity at NOD2 in HEK-Blue hNOD2 cells assessed as inhibition of MDP-induced NFkappaB activation-mediated SEAP release at 5 uM preincubated for 3 hrs followed by MDP addition and measured after 20 hrs by spectrophotometric method relative to control; type: cell-based; details: time 23.0 hrs
[4] = molecular target: T2, Nucleotide-binding oligomerization domain-containing protein 1 (Homo sapiens) (UniProt Q9Y239); assay: Antagonist activity at NOD1 in HEK-Blue hNOD1 cells assessed as inhibition of C12-iE-DAP-induced NFkappaB activation-mediated SEAP release at 5 uM preincubated for 3 hrs followed by C12-iE-DAP addition and measured after 20 hrs by spectrophotometric method relative to control; type: cell-based; details: time 23.0 hrs
T2 sequence (whole entry): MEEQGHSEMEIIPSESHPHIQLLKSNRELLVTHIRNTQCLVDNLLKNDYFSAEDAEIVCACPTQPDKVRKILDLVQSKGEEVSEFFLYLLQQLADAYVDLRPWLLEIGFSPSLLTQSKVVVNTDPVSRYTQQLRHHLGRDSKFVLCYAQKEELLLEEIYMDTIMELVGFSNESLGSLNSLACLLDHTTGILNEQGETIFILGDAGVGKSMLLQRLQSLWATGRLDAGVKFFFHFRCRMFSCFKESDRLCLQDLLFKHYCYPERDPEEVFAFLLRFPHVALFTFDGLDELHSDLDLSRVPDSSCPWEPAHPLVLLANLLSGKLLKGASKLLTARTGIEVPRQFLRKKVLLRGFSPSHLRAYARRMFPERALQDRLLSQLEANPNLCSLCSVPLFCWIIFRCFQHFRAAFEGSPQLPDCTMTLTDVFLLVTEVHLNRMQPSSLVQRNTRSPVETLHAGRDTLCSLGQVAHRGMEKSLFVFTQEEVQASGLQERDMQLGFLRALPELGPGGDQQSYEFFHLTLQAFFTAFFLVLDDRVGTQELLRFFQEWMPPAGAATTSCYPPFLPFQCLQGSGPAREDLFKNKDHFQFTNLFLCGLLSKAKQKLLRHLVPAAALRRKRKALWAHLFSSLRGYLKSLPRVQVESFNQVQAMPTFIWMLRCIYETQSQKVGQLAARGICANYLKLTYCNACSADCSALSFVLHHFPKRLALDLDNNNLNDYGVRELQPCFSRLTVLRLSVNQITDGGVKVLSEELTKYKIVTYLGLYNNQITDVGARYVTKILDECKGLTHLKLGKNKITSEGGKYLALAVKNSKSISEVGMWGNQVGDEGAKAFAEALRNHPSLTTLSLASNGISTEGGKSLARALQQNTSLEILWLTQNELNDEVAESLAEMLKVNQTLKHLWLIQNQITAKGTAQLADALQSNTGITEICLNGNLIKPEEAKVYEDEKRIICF

[5] = molecular target: T3, Nucleotide-binding oligomerization domain-containing protein 1 (Homo sapiens, UniProt Q9Y239); assay: Antagonist activity at NOD1 in HEK-Blue hNOD1 cells assessed as inhibition of C12-iE-DAP-induced NFkappaB activation-mediated SEAP release preincubated for 3 hrs followed by C12-iE-DAP addition and measured after 20 hrs by spectrophotometric method; type: cell-based
T3 sequence (Q9Y239 whole entry): T2 sequence (whole entry)

[6] = Half life in mouse liver microsomes at 1.25 uM preincubated for 5 mins followed by NADPH generating system addition and measured for 120 mins by LC-MS/MS analysis; type: ADME, Microsome
Outline: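 Mouse liver microsomes (1.25 mg/mL protein) in 100 mM phosphate pH 7.4 with 1.25 µM compound, preincubated 5 min at 37 °C. Reaction started with NADPH-generating system (1 mM NADP, 10 mM MgCl2, 10 mM G6P, 0.5 U/mL G6PDH). Sampled at 0–120 min, quenched with MeOH/ACN 1:1, analysed by LC-MS/MS.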

T1 sequence (Q9HC29 whole entry, the tested form may be a part): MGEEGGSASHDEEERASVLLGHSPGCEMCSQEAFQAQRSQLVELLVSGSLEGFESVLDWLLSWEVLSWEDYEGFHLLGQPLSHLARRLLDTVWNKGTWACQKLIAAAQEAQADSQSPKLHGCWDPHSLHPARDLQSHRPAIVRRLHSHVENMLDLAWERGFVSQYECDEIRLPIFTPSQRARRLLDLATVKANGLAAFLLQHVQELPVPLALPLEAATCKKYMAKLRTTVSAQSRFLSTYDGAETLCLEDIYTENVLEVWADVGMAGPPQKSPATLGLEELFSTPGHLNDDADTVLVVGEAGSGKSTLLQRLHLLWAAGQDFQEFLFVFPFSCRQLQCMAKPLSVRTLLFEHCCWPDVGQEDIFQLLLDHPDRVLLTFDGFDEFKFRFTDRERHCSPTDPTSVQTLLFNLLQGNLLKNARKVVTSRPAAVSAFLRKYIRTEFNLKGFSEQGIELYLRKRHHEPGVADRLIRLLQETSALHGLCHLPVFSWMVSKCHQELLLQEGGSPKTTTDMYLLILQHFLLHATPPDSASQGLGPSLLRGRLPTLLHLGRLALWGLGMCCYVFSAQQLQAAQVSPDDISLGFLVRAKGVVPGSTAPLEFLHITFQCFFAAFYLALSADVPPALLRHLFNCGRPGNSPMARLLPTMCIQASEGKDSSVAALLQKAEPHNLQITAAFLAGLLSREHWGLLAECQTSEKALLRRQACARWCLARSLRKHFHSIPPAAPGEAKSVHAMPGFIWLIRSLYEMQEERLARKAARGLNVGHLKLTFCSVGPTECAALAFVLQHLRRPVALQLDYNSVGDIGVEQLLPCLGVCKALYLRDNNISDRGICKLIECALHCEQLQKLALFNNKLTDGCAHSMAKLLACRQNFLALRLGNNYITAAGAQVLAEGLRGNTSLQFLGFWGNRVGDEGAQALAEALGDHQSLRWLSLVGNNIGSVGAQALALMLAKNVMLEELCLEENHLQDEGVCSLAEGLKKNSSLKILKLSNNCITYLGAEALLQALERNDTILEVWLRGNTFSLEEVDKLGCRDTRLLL

Row | inhibition [4] [%] | Structure (SMILES) | inhibition ([4]; filed as antagonist) [%] | IC50 [5] [nM] | other results
1 | – | CCc1ccc(S(=O)(=O)Nc2cc(-n3c(C)nc4ccccc4c3=O)ccc2F)s1 | – | – | IC50 [1]: > 50 µM
2 | – | CN(C)c1cccc(Oc2cc3c(=O)[nH]cnc3cc2NC(=O)COCc2ccc(C(F)(F)F)cc2)c1 | 50.4 | – | IC50 [2]: 800 nM; inhibition ([3]; filed as antagonist): 54%
3 | – | CN(C)c1cccc(Oc2cc3c(=O)n(CC(=O)N4CCCC(F)(F)C4)cnc3cc2NC(=O)COCc2ccc(C(F)(F)F)cc2)c1 | 90.4 | 140 | IC50 [2]: 660 nM; inhibition ([3]; filed as antagonist): 94.2%
4 | 19.4 | CN(C)c1cccc(Oc2cc3c(=O)[nH]cnc3cc2NC(=O)c2ccc(C#N)cc2)c1 | – | – | inhibition [3]: 13.1%
5 | 37.6 | O=C(COCc1ccc(C(F)(F)F)cc1)Nc1cc2nc[nH]c(=O)c2cc1Oc1cccc(N2CCOCC2)c1 | – | – | –
6 | 33.5 | COC(=O)Cn1cnc2cc(NC(=O)CCCOc3ccc(F)cc3)c(Oc3cccc(N(C)C)c3)cc2c1=O | – | – | –
7 | – | O=C(COCc1ccc(C(F)(F)F)cc1)Nc1cc2ncn(CC(=O)N3CCCC(F)(F)C3)c(=O)c2cc1Oc1cccc(N2CCOCC2)c1 | 88.2 | 540 | half-life at 1.25 µM [6]: 12.9 min; IC50 [2]: 500 nM
8 | – | COC(=O)Cn1cnc2cc(NC(=O)CCCOc3ccc(C(F)(F)F)cc3)c(Oc3cccc(N4CCOCC4)c3)cc2c1=O | 91.2 | 1380 | half-life at 1.25 µM [6]: 9.6 min
9 | 33.4 | COC(=O)Cn1cnc2cc(NC(=O)COCc3ccc(F)cc3)c(Oc3cccc(N(C)C)c3)cc2c1=O | – | – | inhibition ([3]; filed as antagonist): 42.5%
10 | – | COC(=O)Cn1cnc2cc(NC(=O)CCCOc3ccc(C#N)cc3)c(Oc3cccc(N(C)C)c3)cc2c1=O | 48 | – | –
11 | – | O=C(NCCCc1ccc(Cl)cc1)c1cc2nc[nH]c(=O)c2cc1-c1cccc(Cl)c1 | 41.5 | – | –
12 | 22 | O=C(O)Cn1cnc2cc(C(=O)NCCCOc3ccc(C(F)(F)F)cc3)c(-c3cccc(Cl)c3)cc2c1=O | – | – | half-life at 1.25 µM [6]: 22.9 min
13 | 4.06 | O=C(NCCCc1ccccc1)c1cc2nc[nH]c(=O)c2cc1-c1cccc(C(F)(F)F)c1 | – | – | –
14 | -0.98 | COC(=O)Cn1cnc2cc(C(=O)NCCCc3ccccc3)c(-c3cccc(F)c3)cc2c1=O | – | – | –
15 | – | O=C(NCCCOc1ccc(C(F)(F)F)cc1)c1cc2ncn(CC(=O)N3CCCCC3)c(=O)c2cc1-c1cccc(Cl)c1 | 93.2 | 800 | half-life at 1.25 µM [6]: 15.6 min; IC50 [2]: 800 nM
16 | – | COC(=O)Cn1cnc2cc(NC(=O)COCc3ccc(C#N)cc3)c(Oc3cccc(N(C)C)c3)cc2c1=O | 55.7 | – | inhibition ([3]; filed as antagonist): 58.7%
17 | – | COC(=O)Cn1cnc2cc(C(=O)NCCCc3ccc(Cl)cc3)c(-c3cccc(F)c3)cc2c1=O | 65.3 | 3240 | –
18 | – | COC(=O)Cn1cnc2cc(NC(=O)COCc3ccc(Cl)cc3)c(Oc3cccc(N(C)C)c3)cc2c1=O | 69 | 4310 | –
19 | 6.6 | O=C(NCCCc1ccccc1)c1cc2nc[nH]c(=O)c2cc1-c1cccc(Cl)c1 | – | – | –
20 | – | CN(C)c1cccc(Oc2cc3c(=O)n(CC(=O)N4CCC(F)(F)CC4)cnc3cc2NC(=O)COCc2ccc(C(F)(F)F)cc2)c1 | 82 | 270 | IC50 [2]: 1180 nM; inhibition ([3]; filed as antagonist): 87%
21 | – | COC(=O)Cn1cnc2cc(NC(=O)COCc3ccc(C(F)(F)F)cc3)c(Oc3ccccc3N(C)C)cc2c1=O | 87.9 | 1650 | –
22 | – | COC(=O)Cn1cnc2cc(C(=O)NCCCOc3ccc(C(F)(F)F)cc3)c(-c3cccc(Cl)c3)cc2c1=O | 89.6 | 890 | IC50 [2]: 1000 nM
23 | – | COC(=O)Cn1cnc2cc(NC(=O)COCc3ccc(C(F)(F)F)cc3)c(Oc3cccc(N(C)C)c3)cc2c1=O | 85.4 | 1150 | IC50 [2]: 990 nM; inhibition ([3]; filed as antagonist): 76.9%

Row | inhibition [4] [%] | Structure (SMILES) | inhibition ([4]; filed as antagonist) [%] | IC50 [5] [nM] | other results
24 | – | COC(=O)Cn1cnc2cc(NC(=O)CCCOc3ccc(C(F)(F)F)cc3)c(Oc3ccc(N(C)C)cc3)cc2c1=O | 68.4 | 3870 | –
25 | – | O=C(NCCOCc1ccc(C(F)(F)F)cc1)c1cc2nc[nH]c(=O)c2cc1-c1cccc(C(F)(F)F)c1 | 72.4 | 4390 | –
26 | – | CN(C)c1cccc(Oc2cc3c(=O)n(CC(=O)N4CCCCC4)cnc3cc2NC(=O)COCc2ccc(C(F)(F)F)cc2)c1 | 87.5 | 260 | IC50 [2]: 1750 nM; inhibition ([3]; filed as antagonist): 92.4%
27 | – | O=C(NCCCOc1ccc(C(F)(F)F)cc1)c1cc2nc[nH]c(=O)c2cc1-c1cccc(Cl)c1 | 90 | 840 | IC50 [2]: 840 nM
28 | – | O=C(NCCOCc1ccc(C(F)(F)F)cc1)c1cc2nc[nH]c(=O)c2cc1-c1cccc(Cl)c1 | 64.4 | 1340 | half-life at 1.25 µM [6]: 22.9 min
29 | – | COC(=O)Cn1cnc2cc(C(=O)NCCCc3ccc(Cl)cc3)c(-c3cccc(Cl)c3)cc2c1=O | 58.2 | 1640 | –
30 | – | COC(=O)Cn1cnc2cc(NC(=O)COCc3ccc(C(F)(F)F)cc3)c(Oc3cccc(N4CCOCC4)c3)cc2c1=O | 88.9 | 650 | IC50 [2]: 550 nM
31 | – | CN(C)c1cccc(Oc2cc3c(=O)[nH]cnc3cc2NC(=O)CCCOc2ccc(C(F)(F)F)cc2)c1 | 59.1 | 5640 | IC50 [2]: 4770 nM; inhibition ([3]; filed as antagonist): 58.5%
32 | – | COC(=O)Cn1cnc2cc(NC(=O)COCc3ccccc3)c(Oc3cccc(N(C)C)c3)cc2c1=O | 47.6 | – | inhibition [3]: 35%
33 | -1.81 | O=C(NCCCc1ccccc1)c1cc2nc[nH]c(=O)c2cc1-c1cccc(F)c1 | – | – | –
34 | – | COC(=O)Cn1cnc2cc(C(=O)NCCOCc3ccc(C(F)(F)F)cc3)c(-c3cccc(F)c3)cc2c1=O | 64 | 3460 | –
35 | – | COC(=O)Cn1cnc2cc(NC(=O)COCc3ccc(C(F)(F)F)cc3)c(Oc3ccccc3)cc2c1=O | 50.2 | – | –
36 | – | COC(=O)Cn1cnc2cc(C(=O)NCCOCc3ccc(C(F)(F)F)cc3)c(-c3cccc(Cl)c3)cc2c1=O | 82.4 | 1120 | –
37 | 13.1 | COC(=O)Cn1cnc2cc(NC(=O)c3ccc(C#N)cc3)c(Oc3cccc(N(C)C)c3)cc2c1=O | – | – | –
38 | 28.2 | COC(=O)Cn1cnc2cc(NC(=O)CCCOc3ccc(C(F)(F)F)cc3)c(Oc3ccccc3)cc2c1=O | – | – | –
39 | 31.7 | COC(=O)Cn1cnc2cc(NC(=O)c3ccc(C(F)(F)F)cc3)c(Oc3cccc(N(C)C)c3)cc2c1=O | – | – | –
40 | – | COC(=O)Cn1cnc2cc(NC(=O)CCCOc3ccc(C(F)(F)F)cc3)c(Oc3cccc(N(C)C)c3)cc2c1=O | 70.9 | 2650 | –
41 | – | O=C(CCCOc1ccc(C(F)(F)F)cc1)Nc1cc2nc[nH]c(=O)c2cc1Oc1cccc(N2CCOCC2)c1 | 65.4 | 2480 | half-life at 1.25 µM [6]: 10.1 min
42 | 35 | O=C(NCCCc1ccc(Cl)cc1)c1cc2nc[nH]c(=O)c2cc1-c1cccc(C(F)(F)F)c1 | – | – | –
43 | – | O=C(NCCOCc1ccc(C(F)(F)F)cc1)c1cc2nc[nH]c(=O)c2cc1-c1cccc(F)c1 | 56.1 | 4110 | –
44 | – | CN(C)c1cccc(Oc2cc3c(=O)n(CC(=O)N4CCC(F)CC4)cnc3cc2NC(=O)COCc2ccc(C(F)(F)F)cc2)c1 | 89.1 | 210 | IC50 [2]: 1110 nM; inhibition ([3]; filed as antagonist): 94.3%
45 | – | O=C(NCCCc1ccc(Cl)cc1)c1cc2nc[nH]c(=O)c2cc1-c1cccc(F)c1 | 43.5 | – | –

Row | Structure (SMILES) | inhibition [4] [%] | inhibition ([4]; filed as antagonist) [%] | IC50 [5] [nM] | other results
46 | CN(C)c1cccc(Oc2cc3c(=O)[nH]cnc3cc2NC(=O)COCc2ccc(C#N)cc2)c1 | 30.4 | – | 9330 | inhibition [3]: 19.3%
